This is a sample that favours compounds with a hit; in the whole collection about 9.8% have one here.
Rad51 HR inh: blocks human Rad51 in homologous recombination | Q06609 | hRad51 DNA strand exchange, fluorescence dequenching | inhibition, % at 10 µM | actives 0.085% (n = 200,000) | AID 1385;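 active = inhibition above 40% at the single screening dose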;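 note: 0% = DMSO control wells and 100% = blanks with heterologous ssDNA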
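System: hRad51 filaments on single-stranded DNA; reagent: Fluorescein- and BHQ1-tagged 47-mer duplex; compound dosing: one concentration, 10 µM final; timing: filaments 15 min 37 °C, then compound 30 min; measured by: fluorescein emission 520 nm, excitation 485 nm; benchmarks: per-plate controls and blanks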
m-calpain inh: blocks pig calpain II enzyme activity; purified calpain II, fluorogenic peptide substrate, 30 min; actives 0.37% (n = 220,000); inhibition, % at 16 µM; AID 1236;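 active = inhibition above about 50%, limit read from the data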
PMI act: activators of human phosphomannose isomerase. P34949. purified human PMI, coupled resazurin fluorescence, 20 min; active compounds read high; 1 = vehicle control, 0 substrate-free wells. activation factor at 20 µM. actives 0.005% (n = 190,000). AID 1214;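 active = activation factor of 2 or more at 20 µM, relative to plate controls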
Target sequence (P34949 whole entry, looked up): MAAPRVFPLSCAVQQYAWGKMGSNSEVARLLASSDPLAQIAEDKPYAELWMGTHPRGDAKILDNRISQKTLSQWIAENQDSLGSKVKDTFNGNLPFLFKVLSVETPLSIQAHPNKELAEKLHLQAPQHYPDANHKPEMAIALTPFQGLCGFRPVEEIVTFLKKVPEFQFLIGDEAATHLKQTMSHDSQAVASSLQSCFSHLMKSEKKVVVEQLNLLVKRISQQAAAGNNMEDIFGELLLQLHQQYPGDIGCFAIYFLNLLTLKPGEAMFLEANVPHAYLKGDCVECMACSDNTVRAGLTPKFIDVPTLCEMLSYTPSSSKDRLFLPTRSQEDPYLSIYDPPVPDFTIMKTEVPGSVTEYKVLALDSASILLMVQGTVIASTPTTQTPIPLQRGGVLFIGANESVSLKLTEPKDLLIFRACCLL
L major viab: Leishmania major promastigote growth inhibition | AID 1063 | Leishmania major promastigotes, resazurin fluorescence viability | actives 9% (n = 200,000) | inhibition, % at 10 µM; in the data active = inhibition above about 50%;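 note: promastigotes grown with compound for 44 hours at 28 °C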
PMI act satM6P: increases human PMI activity with near-saturating mannose 6-phosphate; P34949; coupled PMI enzyme assay, resazurin fluorescence, 20 min; active compounds read high; 1 = untreated enzyme, 0 = substrate-free blank; activation factor at 20 µM; actives 0.34% (n = 190,000);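 active = activation factor of 2 or more at 20 µM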
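Test system: human phosphomannose isomerase with PGI, G6PDH, diaphorase coupling enzymes / Doses: 20 µM compound, 1% DMSO / Times: enzyme reaction with compound 20 min at room temperature / Measured by: Diaphorase-driven resazurin-to-resorufin fluorescence, excitation 544, emission 590 nm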
WT yeast gro inh: growth inhibition of WT yeast, mitochondrial fusion screen | mitochondrial fusion phenotypic screen, WT strain | inhibition, % at 10 µM | actives 2.1% (n = 190,000) | AID 1362; in the data active = inhibition above about 58%; tested in S. cerevisiae
Active calls of the source: *; i = inactive; . = not tested or not shown.

SMILES	Rad51 HR inh	m-calpain inh	PMI act	L major viab	PMI act satM6P	WT yeast gro inh
Cc1ccc(NC(=S)NCCCN2CCOCC2)cc1C	.	6	.	.	.	.
Cc1ccc(NC(NC(=O)c2cccs2)C(Cl)(Cl)Cl)cc1 (stereo not drawn)	4	20	0.8	71*	0.8	11
CCOC(=O)c1[nH]c2ccc(OC)cc2c1NC(=S)N1CCN(c2ccccn2)CC1	-3	-9	0.9	54*	0.8	10
S=C(NCc1ccccn1)Nc1cccc(Cl)c1	-1	-32	1	-3	0.8	1
CCN1CCc2c(sc(NC(=O)c3ccc(S(=O)(=O)N4CCOCC4)cc3)c2C(=O)OC)C1	.	-21	1.1	76*	1.2	10
COc1ccccc1NS(=O)(=O)c1ccc(NC(=O)c2nc3nc(C)cc(C(F)F)n3n2)cc1	0	-134	0.9	-3	1	-8
C/C(=N/Nc1nc(-c2ccccc2)cc(-c2ccc(F)cc2)n1)c1cccc(N)c1	3	17	0.9	42	1	68*
Cc1ccc(-c2cc(C(F)F)n3ncc(C(=O)N4CCN(c5ccccn5)CC4)c3n2)cc1	4	-19	0.8	100*	0.8	26
Cc1ccc(S(=O)(=O)N2CCOCC(=O)NCCOCCNC(=O)COCC2)cc1	2	-3	1.1	-8	1	-3
CCN(CC)C(=O)c1ccc(-c2nnc(OC)c3ccccc23)cc1	.	-17	.	.	.	.
S=C(NCCc1ccccc1)Nc1ccc(Br)cn1	-1	24	0.8	6	0.9	4
Cc1ccc(S(=O)(=O)NCC(=O)NCC(=O)OC(C(=O)NC(N)=O)C(C)C)cc1C (stereo not drawn)	20	-5	.	.	.	.
CC(C)Oc1cccc(C(=O)C2CCCN(Cc3cnn(C(C)C)c3)C2)c1 (stereo not drawn)	.	-1	1.1	85*	1	0
CCCCOc1ccc(CONS(=O)(=O)c2ccc(NC(C)=O)cc2)cc1Cl	-9	50*	0.8	14	0.8	74*
Cc1cc(/C=C2/SC(=O)NC2=O)c(C)n1-c1ccc(N2CCOCC2)cc1	2	-80	1	57*	1	11
CC1CCCCN1C(=O)c1cc(-c2ccc(Cl)c(Cl)c2)on1 (stereo not drawn)	.	49	0.9	1	1	29
Cc1ccc(NC(=O)CCC(=O)N/N=C/c2cc([N+](=O)[O-])ccc2O)cc1	.	13	0.9	36	1.2	-9
CC(c1ccccc1)N1CCn2c(nc3cc(NC(=O)c4cccs4)ccc32)C1 (stereo not drawn)	-1	-33	1.3	99*	1.8	5
O=C(Nc1nc(-c2ccccn2)cs1)c1cc(Cl)ccc1[N+](=O)[O-]	11	-32	0.7	100*	0.9	70*
CCOC(=O)C1(Cc2cccc(F)c2)CCN(C(=O)c2cnc(C)cn2)CC1	-7	32	0.9	-5	0.9	18
CC(C)C(=O)Nc1ccc(C(=O)N/N=C/c2cc(Br)cc(Br)c2O)cc1	-40	-33	1.2	89*	1.2	-8
CN1C(=O)CS/C1=N\NC(=O)COc1cccc2cccnc12	14	-17	.	2	.	-2
CCN1C(=O)CC2(C[N+]3(C)CCC2CC3)C1=O (stereo not drawn)	22	7	1	-4	0.9	8
CC(C)(C)C1CCc2onc(C(=O)NCc3ccc(F)cc3)c2C1 (stereo not drawn)	.	52*	0.9	8	0.9	17
Cc1cccc(CN2CCN(CCCc3ccccc3)CC2)c1	4	3	1.1	96*	1.1	35
SMILES	Rad51 HR inh	m-calpain inh	PMI act	L major viab	PMI act satM6P	WT yeast gro inh
Cc1ccc(SCCOCCN2CCc3ccccc3C2)cc1	1	36	1	92*	1	44
Cc1ccc(NC(=O)C(=O)NCc2ccc(/C=C(/C#N)C(=O)NCc3cccnc3)o2)cc1C	-7	-50	0.9	-1	0.9	4
COc1cc(/C=C/C(=O)OCC(=O)NC(=O)NC23CC4CC(CC(C4)C2)C3)ccc1OCC#N	-3	-91	0.9	93*	0.9	21
O=[N+]([O-])c1ccc(N/N=C\c2ccccc2OCc2ccccc2)cc1	-53	14	0.9	53*	0.9	-4
N#C/C(=C\c1cccc2ccccc12)c1nn(-c2ccccc2)c(N)c1C#N	3	.	.	32	.	.
COc1cc2c(cc1OC)C(C(=O)NCCN(C)C)C(c1cccs1)N(C)C2=O (stereo not drawn)	2	-9	1.1	2	1.2	-6
CC(=O)Nc1nc2ccccc2n1Cc1ccccc1Cl	.	-14	.	.	.	.
O=C(O)Cc1sc(-c2ccccc2)nc1-c1ccccc1	-1	-15	1	-1	1	-9
CCOc1ccc(-c2nnc(Nc3ccc(OC)c(C(=O)N4CCCCC4)c3)c3ccccc23)cc1	-4	11	0.8	61*	0.9	11
COc1ccc(NS(=O)(=O)c2ccc3oc(Nc4ccc5c(c4)OCCO5)nc3c2)cc1	4	11	0.8	93*	0.9	73*
BrC(=C\c1ccccc1)/C=N/Nc1nc(N2CCOCC2)nc(N2CCOCC2)n1	2	23	1	86*	1.1	16
O=C(NN1C(=O)c2ccccc2NC1c1ccco1)c1ccc([N+](=O)[O-])cc1 (stereo not drawn)	-3	62*	1.1	-3	1	3
CCN(CC)S(=O)(=O)c1ccc(NC(=O)c2cc(-c3ccccc3)nc3ccccc23)cc1	-10	-16	0.9	2	0.9	6
COc1ccc(/C=N/NC(=S)NC2CCS(=O)(=O)C2)cc1 (stereo not drawn)	4	20	0.8	-2	0.9	-7
O=[N+]([O-])c1ccc(CNC2CCCc3ccccc32)cc1 (stereo not drawn)	0	37	1.1	83*	1.1	9
COc1ccc(CN2CCN(C(C)C)C(CCO)C2)cc1Cn1cncn1 (stereo not drawn)	.	-3	1	-4	0.9	7
O=[N+]([O-])c1ccc(-c2ccc(/C=N/Nc3nc(N4CCCCC4)nc(N4CCCCC4)n3)o2)cc1	-80	-81	1	15	1	8
CCOc1ccc2nc(SCC(=O)N3c4ccccc4Sc4ccccc43)c(C#N)cc2c1	3	-46	1	62*	0.9	-2
Cc1nn(Cc2ccccc2Cl)c2sc(C(=O)NC(C)(C)C)cc12	-4	-49	0.9	38	1	5
O=C(CSc1ncnc2nc[nH]c12)Nc1nnc(SCc2ccc(Cl)c(Cl)c2)s1	18	-101	1.1	-3	1	19
CCn1c(C(=O)N2CCC(C(=O)NCc3cccs3)CC2)cc2sccc21	-2	10	1	3	1	-7
OCCN1CCN(CC(O)COc2ccc3ccccc3c2)CC1 (stereo not drawn)	8	-17	1	91*	1.1	-11

From PubChem
